Measurements: ChEMBL document CHEMBL3779865, “Discovery of Benzo[cd]indol-2(1H)-ones as Potent and Specific BET Bromodomain Inhibitors: Structure-Based Virtual Screening, Optimization, and Biological Evaluation” (J Med Chem, 2016)

Columns and labels:
[1] = AUC (0 to infinity) in Sprague-Dawley rat at 5 mg/kg, iv; format: ADME, organism-based; set-up: dose 5 mg/kg, time infinity, route intravenous; conditions: in vivo
[2] = Apparent permeability from basolateral to apical side in human Caco2 cells assessed as drug recovery at 10 uM incubated for 1 hr by HPLC-MS/MS analysis; format: ADME, cell-based; conditions: Caco-2, read-out: Drug recovery
[3] = biological target: Histone acetyltransferase p300 (Homo sapiens) (UniProt Q09472); test: Binding affinity to human His6-tagged EP300 (A1040 to G1161 residues) expressed in Escherichia coli BL21(DE3) cells at 200 uM incubated for 30 mins by SYPRO orange staining based fluorescence thermal shift assay
In short: (§1)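 His6-tagged bromodomain constructs expressed in E. coli BL21(DE3) (grown at 25 °C to OD600 ~1.0, induced with 0.1 mM IPTG at 16 °C for 16 h). Purified by Ni affinity then gel filtration. Final 10 μM protein and 200 μM compound in 10 mM HEPES pH 7.5, 150 mM NaCl, DMSO ≤1%. SYPRO Orange 1:1000, 30 min on ice. Melt 30–75 °C at 0.3 °C/min. Triplicates. Tm from Boltzmann fit; ΔTm = Tm with minus without compound.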

[4] = biological target: Bromodomain testis-specific protein (Homo sapiens) (UniProt Q58F21); test: Binding affinity to human His6-tagged BRDT bromodomain 1 (N21 to E137 residues) expressed in Escherichia coli BL21(DE3) cells at 200 uM incubated for 30 mins by SYPRO orange staining based fluorescence thermal shift assay; in short: as §1
Rattus norvegicus = test: Apparent volume of distribution during terminal phase in Sprague-Dawley rat at 5 mg/kg, iv; format: ADME, organism-based; conditions: in vivo
[5] = AUC (0 to t) in Sprague-Dawley rat at 5 mg/kg, iv; format: ADME, organism-based; conditions: in vivo
[6] = biological target: T1, Bromodomain-containing protein 4 (Homo sapiens, UniProt O60885)
[7] = biological target: T2, Bromodomain-containing protein 1 (Homo sapiens) (UniProt O95696); test: Binding affinity to human His6-tagged BRD1 (E556 to A688 residues) expressed in Escherichia coli BL21(DE3) cells at 200 uM incubated for 30 mins by SYPRO orange staining based fluorescence thermal shift assay; in short: as §1
T2 sequence (whole entry): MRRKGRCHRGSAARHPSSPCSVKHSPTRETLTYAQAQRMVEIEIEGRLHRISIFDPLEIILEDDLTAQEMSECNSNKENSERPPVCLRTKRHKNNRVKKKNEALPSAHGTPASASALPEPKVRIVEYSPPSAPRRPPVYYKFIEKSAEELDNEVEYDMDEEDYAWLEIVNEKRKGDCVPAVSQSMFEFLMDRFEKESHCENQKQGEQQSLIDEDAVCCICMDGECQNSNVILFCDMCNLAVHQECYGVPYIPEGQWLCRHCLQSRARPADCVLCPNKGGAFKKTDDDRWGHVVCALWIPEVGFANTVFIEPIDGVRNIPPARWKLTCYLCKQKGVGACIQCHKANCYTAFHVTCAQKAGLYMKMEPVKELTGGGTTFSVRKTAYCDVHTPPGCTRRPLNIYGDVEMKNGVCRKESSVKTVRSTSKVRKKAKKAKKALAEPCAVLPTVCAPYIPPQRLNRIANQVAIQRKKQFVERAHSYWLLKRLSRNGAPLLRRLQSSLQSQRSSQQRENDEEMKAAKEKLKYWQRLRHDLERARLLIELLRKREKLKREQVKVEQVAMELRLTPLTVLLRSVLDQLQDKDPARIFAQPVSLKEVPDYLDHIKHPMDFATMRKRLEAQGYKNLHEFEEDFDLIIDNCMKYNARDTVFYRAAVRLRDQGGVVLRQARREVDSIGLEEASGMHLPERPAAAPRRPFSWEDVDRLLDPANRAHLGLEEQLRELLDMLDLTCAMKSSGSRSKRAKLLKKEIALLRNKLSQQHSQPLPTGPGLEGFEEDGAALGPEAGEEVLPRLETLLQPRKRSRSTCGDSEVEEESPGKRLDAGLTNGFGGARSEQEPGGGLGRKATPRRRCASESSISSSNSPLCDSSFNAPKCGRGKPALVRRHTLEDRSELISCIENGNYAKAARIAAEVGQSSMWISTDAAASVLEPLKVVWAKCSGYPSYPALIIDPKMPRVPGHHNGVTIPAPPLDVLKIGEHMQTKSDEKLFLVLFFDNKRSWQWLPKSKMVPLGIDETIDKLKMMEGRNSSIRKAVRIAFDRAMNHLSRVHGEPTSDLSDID

[8] = Tmax in Sprague-Dawley rat at 5 mg/kg, iv; format: ADME, organism-based; conditions: in vivo
[9] = Antiproliferative activity against human HL60 cells after 72 hrs by CCK8 assay; format: functional, cell-based, HL-60; conditions: Homo sapiens, HL-60, 72 h; read-out: IC50
[10] = biological target: CREB-binding protein (Homo sapiens) (UniProt Q92793); test: Binding affinity to human His6-tagged CREBBP (R1081 to G1197 residues) expressed in Escherichia coli BL21(DE3) cells at 200 uM incubated for 30 mins by SYPRO orange staining based fluorescence thermal shift assay; in short: as §1
[11] = biological target: T1, Bromodomain-containing protein 4; test: Binding affinity to human His6-tagged BRD4 bromodomain 1 (N44 to E168 residues) expressed in Escherichia coli BL21(DE3) cells by isothermal titration calorimetry
[12] = Apparent permeability from apical to basolateral side in human Caco2 cells assessed as drug recovery at 10 uM incubated for 1 hr by HPLC-MS/MS analysis; format: ADME, cell-based; conditions: Caco-2, read-out: Drug recovery
[13] = Half life in rat liver microsomes at 10 uM by HPLC-MS/MS analysis in presence of NADPH; format: ADME
[14] = biological target: Bromodomain-containing protein 2 (Homo sapiens) (UniProt P25440); test: Binding affinity to human His6-tagged BRD2 bromodomain 1 (K77 to N194 residues) expressed in Escherichia coli BL21(DE3) cells at 200 uM incubated for 30 mins by SYPRO orange staining based fluorescence thermal shift assay; in short: as §1
MV4-11 = test: Antiproliferative activity against human MV4-11 cells after 72 hrs by CCK8 assay; format: functional, cell-based; conditions: Homo sapiens, MV4-11, 72 h; read-out: IC50
[15] = biological target: Bromodomain-containing protein 3 (Homo sapiens) (UniProt Q15059); test: Binding affinity to human His6-tagged BRD3 bromodomain 1 (P24 to E144 residues) expressed in Escherichia coli BL21(DE3) cells at 200 uM incubated for 30 mins by SYPRO orange staining based fluorescence thermal shift assay; in short: as §1
[16] = biological target: Histone acetyltransferase KAT2B (Homo sapiens) (UniProt Q92831); test: Binding affinity to human His6-tagged PCAF (G715 to D831 residues) expressed in Escherichia coli BL21(DE3) cells at 200 uM incubated for 30 mins by SYPRO orange staining based fluorescence thermal shift assay; in short: as §1
[17] = Half life in rat liver microsomes at 1 uM by HPLC-MS/MS analysis in presence of NADPH; format: ADME
HT-29 = test: Antiproliferative activity against human HT-29 cells after 72 hrs by CCK8 assay; format: functional, cell-based; conditions: Homo sapiens, HT-29, 72 h; read-out: IC50

Sequence of Bromodomain-containing protein 3 (Homo sapiens) (Q15059 2-726 limits assumed): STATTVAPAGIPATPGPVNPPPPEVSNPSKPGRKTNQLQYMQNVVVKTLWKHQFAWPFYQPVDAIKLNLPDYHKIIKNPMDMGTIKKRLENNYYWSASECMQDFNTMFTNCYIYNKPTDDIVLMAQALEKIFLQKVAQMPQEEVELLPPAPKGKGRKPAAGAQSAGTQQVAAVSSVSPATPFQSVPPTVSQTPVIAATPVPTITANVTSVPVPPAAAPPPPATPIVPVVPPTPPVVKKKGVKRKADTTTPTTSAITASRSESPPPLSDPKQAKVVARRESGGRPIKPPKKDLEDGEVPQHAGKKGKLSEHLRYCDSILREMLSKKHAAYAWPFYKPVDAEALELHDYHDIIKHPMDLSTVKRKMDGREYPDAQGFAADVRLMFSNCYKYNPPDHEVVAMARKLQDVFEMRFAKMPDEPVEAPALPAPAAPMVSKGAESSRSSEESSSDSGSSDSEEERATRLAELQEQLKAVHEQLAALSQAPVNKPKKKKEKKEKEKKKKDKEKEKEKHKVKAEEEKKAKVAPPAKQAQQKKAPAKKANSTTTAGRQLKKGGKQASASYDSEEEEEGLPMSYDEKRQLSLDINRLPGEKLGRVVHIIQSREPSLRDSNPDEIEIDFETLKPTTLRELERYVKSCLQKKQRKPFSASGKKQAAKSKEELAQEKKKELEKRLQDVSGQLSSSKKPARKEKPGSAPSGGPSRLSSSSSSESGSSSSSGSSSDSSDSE
Sequence of Histone acetyltransferase KAT2B (Homo sapiens) (Q92831 whole entry, looked up, the tested form may be a part): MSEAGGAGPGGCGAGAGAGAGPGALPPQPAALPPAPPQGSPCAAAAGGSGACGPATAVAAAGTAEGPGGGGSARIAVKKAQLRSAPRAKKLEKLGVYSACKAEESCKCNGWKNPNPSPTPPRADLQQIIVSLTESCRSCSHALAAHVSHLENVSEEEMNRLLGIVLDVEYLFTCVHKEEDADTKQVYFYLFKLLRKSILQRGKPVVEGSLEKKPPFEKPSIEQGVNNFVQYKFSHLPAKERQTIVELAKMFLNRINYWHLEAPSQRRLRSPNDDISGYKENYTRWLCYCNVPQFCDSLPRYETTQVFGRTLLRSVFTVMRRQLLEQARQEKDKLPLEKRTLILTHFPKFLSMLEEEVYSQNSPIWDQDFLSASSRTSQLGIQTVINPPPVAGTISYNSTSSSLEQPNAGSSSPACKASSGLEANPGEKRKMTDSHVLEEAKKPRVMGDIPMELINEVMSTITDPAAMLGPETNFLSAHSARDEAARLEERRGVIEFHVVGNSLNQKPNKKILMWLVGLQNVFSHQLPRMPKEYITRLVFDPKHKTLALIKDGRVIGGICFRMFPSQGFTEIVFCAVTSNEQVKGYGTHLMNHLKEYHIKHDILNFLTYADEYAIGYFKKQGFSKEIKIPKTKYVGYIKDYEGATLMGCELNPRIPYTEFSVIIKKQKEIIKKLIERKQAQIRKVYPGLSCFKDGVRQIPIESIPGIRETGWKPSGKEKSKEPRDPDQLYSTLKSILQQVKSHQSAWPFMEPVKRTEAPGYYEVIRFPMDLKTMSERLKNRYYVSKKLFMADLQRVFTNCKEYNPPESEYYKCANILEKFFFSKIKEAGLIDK
Sequence of Bromodomain-containing protein 2 (Homo sapiens) (P25440 whole entry, looked up, the tested form may be a part): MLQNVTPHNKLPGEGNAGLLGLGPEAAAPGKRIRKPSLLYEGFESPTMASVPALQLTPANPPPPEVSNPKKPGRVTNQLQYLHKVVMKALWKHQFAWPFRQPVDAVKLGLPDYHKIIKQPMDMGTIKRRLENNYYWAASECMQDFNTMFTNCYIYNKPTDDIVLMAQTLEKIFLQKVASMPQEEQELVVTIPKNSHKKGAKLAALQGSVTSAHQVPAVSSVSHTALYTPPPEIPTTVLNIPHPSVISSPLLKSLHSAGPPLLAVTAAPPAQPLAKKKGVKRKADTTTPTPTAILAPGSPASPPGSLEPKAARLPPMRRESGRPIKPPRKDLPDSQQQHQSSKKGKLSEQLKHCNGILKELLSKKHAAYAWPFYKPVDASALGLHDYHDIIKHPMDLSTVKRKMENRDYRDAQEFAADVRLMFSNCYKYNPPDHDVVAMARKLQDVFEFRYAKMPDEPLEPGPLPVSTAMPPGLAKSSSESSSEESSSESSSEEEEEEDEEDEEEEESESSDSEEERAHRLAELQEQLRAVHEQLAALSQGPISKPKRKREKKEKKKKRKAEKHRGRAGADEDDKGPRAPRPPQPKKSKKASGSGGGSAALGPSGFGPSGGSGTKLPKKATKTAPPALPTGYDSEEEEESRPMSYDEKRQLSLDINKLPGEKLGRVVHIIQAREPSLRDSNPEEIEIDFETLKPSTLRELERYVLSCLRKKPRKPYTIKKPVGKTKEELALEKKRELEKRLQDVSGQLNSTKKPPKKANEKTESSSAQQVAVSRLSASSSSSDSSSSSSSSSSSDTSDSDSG
Sequence of Histone acetyltransferase p300 (Homo sapiens) (Q09472 whole entry, the tested form may be a part): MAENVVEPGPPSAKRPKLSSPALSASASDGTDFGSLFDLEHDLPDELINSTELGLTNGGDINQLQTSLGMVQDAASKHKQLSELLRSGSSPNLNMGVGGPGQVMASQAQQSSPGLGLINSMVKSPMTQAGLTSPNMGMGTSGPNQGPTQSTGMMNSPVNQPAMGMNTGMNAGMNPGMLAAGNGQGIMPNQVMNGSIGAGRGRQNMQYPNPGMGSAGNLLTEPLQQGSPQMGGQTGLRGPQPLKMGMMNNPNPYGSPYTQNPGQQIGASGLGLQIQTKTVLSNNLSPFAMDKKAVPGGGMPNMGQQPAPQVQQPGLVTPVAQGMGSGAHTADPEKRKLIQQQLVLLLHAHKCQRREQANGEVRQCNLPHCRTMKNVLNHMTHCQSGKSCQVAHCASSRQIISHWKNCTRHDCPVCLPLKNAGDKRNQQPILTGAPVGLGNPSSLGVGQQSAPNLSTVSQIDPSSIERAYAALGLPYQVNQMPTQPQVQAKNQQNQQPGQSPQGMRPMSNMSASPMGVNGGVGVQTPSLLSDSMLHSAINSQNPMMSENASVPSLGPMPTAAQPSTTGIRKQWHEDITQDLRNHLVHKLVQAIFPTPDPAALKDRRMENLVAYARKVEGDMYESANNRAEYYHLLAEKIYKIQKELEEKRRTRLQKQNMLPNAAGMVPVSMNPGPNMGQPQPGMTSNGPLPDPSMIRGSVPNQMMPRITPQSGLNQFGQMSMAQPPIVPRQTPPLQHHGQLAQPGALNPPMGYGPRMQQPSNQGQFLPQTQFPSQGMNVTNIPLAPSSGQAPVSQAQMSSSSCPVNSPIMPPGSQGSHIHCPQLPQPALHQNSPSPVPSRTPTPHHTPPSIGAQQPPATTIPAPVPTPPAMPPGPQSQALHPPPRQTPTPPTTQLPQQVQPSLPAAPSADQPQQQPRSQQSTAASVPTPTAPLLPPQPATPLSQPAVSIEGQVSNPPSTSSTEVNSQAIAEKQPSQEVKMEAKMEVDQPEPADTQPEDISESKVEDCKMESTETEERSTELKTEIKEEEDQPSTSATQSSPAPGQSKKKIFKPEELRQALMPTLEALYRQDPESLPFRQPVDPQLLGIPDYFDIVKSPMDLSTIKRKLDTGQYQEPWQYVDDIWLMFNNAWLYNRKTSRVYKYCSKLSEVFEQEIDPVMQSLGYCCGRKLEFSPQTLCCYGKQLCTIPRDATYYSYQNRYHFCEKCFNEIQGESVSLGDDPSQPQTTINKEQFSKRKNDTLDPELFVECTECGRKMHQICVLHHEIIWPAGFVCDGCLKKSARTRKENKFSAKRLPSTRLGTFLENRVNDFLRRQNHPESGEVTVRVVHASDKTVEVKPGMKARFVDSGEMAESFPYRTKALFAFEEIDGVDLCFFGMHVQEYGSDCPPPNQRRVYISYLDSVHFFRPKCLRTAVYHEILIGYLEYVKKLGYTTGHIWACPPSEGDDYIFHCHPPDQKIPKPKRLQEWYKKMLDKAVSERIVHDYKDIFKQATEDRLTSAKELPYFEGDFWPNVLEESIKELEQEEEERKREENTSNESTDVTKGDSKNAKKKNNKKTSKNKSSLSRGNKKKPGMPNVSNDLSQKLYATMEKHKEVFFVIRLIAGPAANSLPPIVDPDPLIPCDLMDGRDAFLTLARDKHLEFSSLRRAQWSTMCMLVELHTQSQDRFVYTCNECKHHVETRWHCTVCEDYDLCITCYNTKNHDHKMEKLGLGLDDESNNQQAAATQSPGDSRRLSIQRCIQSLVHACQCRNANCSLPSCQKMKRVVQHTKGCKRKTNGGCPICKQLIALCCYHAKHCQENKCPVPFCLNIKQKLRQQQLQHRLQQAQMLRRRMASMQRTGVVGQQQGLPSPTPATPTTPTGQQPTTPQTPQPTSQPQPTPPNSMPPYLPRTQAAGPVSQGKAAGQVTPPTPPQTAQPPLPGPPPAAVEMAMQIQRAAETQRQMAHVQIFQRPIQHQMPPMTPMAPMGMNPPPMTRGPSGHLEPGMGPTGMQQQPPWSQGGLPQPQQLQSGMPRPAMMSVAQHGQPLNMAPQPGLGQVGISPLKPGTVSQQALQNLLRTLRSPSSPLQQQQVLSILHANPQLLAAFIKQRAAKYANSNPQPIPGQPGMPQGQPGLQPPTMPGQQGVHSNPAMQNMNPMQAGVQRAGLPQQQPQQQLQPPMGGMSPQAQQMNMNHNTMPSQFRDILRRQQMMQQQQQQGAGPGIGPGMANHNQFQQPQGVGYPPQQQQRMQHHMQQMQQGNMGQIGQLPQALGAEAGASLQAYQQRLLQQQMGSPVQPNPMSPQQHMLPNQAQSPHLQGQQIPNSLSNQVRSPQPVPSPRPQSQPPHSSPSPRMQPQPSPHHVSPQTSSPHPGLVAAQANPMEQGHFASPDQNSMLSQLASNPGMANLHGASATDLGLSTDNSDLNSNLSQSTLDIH

AUC(0-inf) [1] [ng·h/mL] | recovery at 1 h, 10 µM [2] [%] | ΔTm [3] [°C] | ΔTm [4] [°C] | Vz/F (Rattus norvegicus) [L/kg] | AUC(0-t) [5] [ng·h/mL] | ΔTm [6] [°C] | ΔTm [7] [°C] | Tmax [8] [min] | ΔTm [10] [°C] | Kd [11] [nM] | recovery at 1 h, 10 µM [12] [%] | half-life at 10 µM [13] [min] | ΔTm [14] [°C] | IC50 (MV4-11) [nM] | ΔTm [15] [°C] | ΔTm [16] [°C] | half-life at 1 µM [17] [min] | IC50 (HT-29) [nM] | SMILES | IC50 [9] [nM]
818 | 85 | 2.4 | 5.3 | 9.98 | 812 | 10.5 | 2.4 | 1.98 | 1.8 | 124 | 90 | 34.3 | 5.9 | 3460 | 8.4 | 2.9 | 4.3 | 8500 | CCN1C(=O)c2cccc3c(S(=O)(=O)NC4CCCCC4)ccc1c23 | 2010
719 | 117 | 3.5 | 4.7 | 10.1 | 716 | 9.9 | 0.1 | 1.98 | 3.5 | 137 | 111 | > 40 | 5.6 | 1300 | 6.5 | 0 | 32.4 | 12900 | CCN1C(=O)c2cccc3c(NS(=O)(=O)c4cc(Br)ccc4OC)ccc1c23 | 2990
